# MsrA inhibitor: bovine MsrA enzyme inhibitors, primary screen, biochemical, absorbance, HTS; inhibition, % at 15.5 µM; Methionine sulfoxide reductase A (Bos taurus); hit rate 0.75% among 360,000; purified bovine MsrA, absorbance read-out; in the data active = inhibition above about 4.5%;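 note: 0% = vehicle wells with enzyme and 100% = reference inhibitor wells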
# NR1D1 modulator: modulators of Rev-erb alpha DNA binding, primary screen, biochemical, FITC-DNA, fluorescence polarization, uHTS; activity, % at 10 µM; Rev-erbα–FITC-DNA binding, 90 min; hit rate 0.79% among 370,000; Nuclear receptor subfamily 1 group D member 1 (Homo sapiens), P20393;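 active = activity above about 14%, limit read from the data; passing the limit was not always enough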;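 note: 0% = DMSO wells with 35 nM protein and 100% = DMSO wells with 750 nM protein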
# sPLA2-III inh: human group III sPLA2 inhibitors, primary screen, biochemical, QFRET, BODIPY PC-A2 liposome substrate | QFRET BODIPY PC-A2 liposome hydrolysis, fluorescence | AID 743126, 2013 | Group 3 secretory phospholipase A2 (Homo sapiens), Q9NZ20 | hit rate 0.56% among 370,000 | inhibition, % at 12.2 µM;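 active = inhibition above mean plus 3 SD of compounds lying within the high and low control bounds, cut at about 19% in these data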;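 note: 0% = median of test compound wells and 100% = no enzyme DMSO wells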
# ARFGAP1 inhibitor: inhibitors of rat ARFGAP1 GAP activity, primary screen, biochemical, fluorescence polarization, GDP tracer | ADP-ribosylation factor GTPase-activating protein 1 (Rattus norvegicus), Q62848 | Arfgap1-stimulated ARF1 GTP hydrolysis, GDP FP detection | inhibition, % at 16.5 µM | hit rate 0.26% among 360,000;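 active = inhibition above a per-plate limit, mean inhibition of low control wells plus 3 SD, cut at about 25% in these data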;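 note: 0% = DMSO wells with enzyme and 100% = wells lacking Arfgap1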
# Target sequence (Q62848 1-136 limits assumed): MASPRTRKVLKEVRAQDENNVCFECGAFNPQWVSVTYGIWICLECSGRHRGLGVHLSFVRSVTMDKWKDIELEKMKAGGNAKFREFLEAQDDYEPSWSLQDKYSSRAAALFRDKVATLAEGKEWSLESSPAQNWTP
#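 System: truncated rat Arfgap1 GAP domain / Benchmarks: high control wells lacking Arfgap1, low control full reaction with DMSO / Times: compound-enzyme preincubation 20 min, reaction 120 min, detection 60 min, 25 °C / Repeats: one replicate per compound / Also added: human ARF1(Δ1-17)-GTP substrate / Measured by: Tracer-displacement fluorescence polarization with EDTA stop, 620/688 nm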
# bovine MsrA act: bovine MsrA enzyme activators, primary screen, biochemical, absorbance, HTS; AID 602163, 2012; Methionine sulfoxide reductase A (Bos taurus); activation, % at 10.6 µM; purified bovine MsrA, absorbance read-out; hit rate 0.3% among 360,000; in the data active = activation above about 7.5%;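 note: 0% = vehicle and 100% = reference activator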
# ASAP1 inh: inhibitors of human ASAP1 ArfGAP activity, primary screen, biochemical, fluorescence polarization; hit rate 0.19% among 360,000; inhibition, % at 16.5 µM; ASAP1-stimulated ARF1 GTP hydrolysis, GDP FP detection; AID 624377, 2012; in the data active = inhibition above about 25%;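 note: 0% = vehicle with enzyme and substrate and 100% = no enzyme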
# Target sequence (Q9ULH1 325-724 limits assumed): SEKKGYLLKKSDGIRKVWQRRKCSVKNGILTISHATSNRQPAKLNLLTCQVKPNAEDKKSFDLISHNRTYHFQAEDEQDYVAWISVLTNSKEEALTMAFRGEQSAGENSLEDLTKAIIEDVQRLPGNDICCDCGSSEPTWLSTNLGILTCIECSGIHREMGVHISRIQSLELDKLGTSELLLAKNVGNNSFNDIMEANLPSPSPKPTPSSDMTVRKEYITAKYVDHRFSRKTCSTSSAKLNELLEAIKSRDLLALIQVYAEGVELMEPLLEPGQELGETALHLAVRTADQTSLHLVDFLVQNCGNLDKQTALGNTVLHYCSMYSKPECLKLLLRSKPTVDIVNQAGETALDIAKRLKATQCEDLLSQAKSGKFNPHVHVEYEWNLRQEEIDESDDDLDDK
# sPLA2 confirm: human group III sPLA2 inhibitors, confirmation, biochemical, QFRET, triplicate. shares compounds with sPLA2-III inh. recombinant hGIII-sPLA2, BODIPY PC-A2 QFRET fluorescence. inhibition, % at 12.2 µM. hit rate 34% among 2,000. AID 743280, 2014;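 active = mean inhibition across triplicates above the hit cutoff set in the earlier primary screen, cut at about 19% in these data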;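 note: 0% = enzyme with DMSO and 100% = DMSO wells lacking enzyme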
# BODIPY interf: 535nm fluorescence optical interference, confirmation, artefact control for HGIII-sPLA2 inhibitor project, biochemical, QFRET. hit rate 8.5% among 2,000. shares compounds with sPLA2-III inh. inhibition, % at 12.2 µM. BODIPY FL product fluorescence interference;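 active = average inhibition above the solvent-only control mean plus 3 SD, cut at about 6% in these data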;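 note: 0% = DMSO with substrate plus product and 100% = DMSO with substrate alone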
# BODIPY interf DR: 535nm fluorescence optical interference, dose response, artefact control for HGIII-sPLA2 inhibitor project, biochemical, QFRET. BODIPY FL product fluorescence interference, cell-free. AID 743455, 2014. shares compounds with sPLA2-III inh. 240 tested, under 10 active. IC50, µM;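 active = IC50 at or below 10 µM; inactive = IC50 above 10 µM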
# * = called active by the depositor; . = no result given. Sampled rows, rich in hits. Any-hit rate of the full collection: about 2.7%.
SMILES,MsrA inhibitor,NR1D1 modulator,sPLA2-III inh,ARFGAP1 inhibitor,bovine MsrA act,ASAP1 inh,sPLA2 confirm,BODIPY interf,others
Cc1ccc(/C=N/NC(=O)c2ccc3nc[nH]c3c2)o1,3.2,1.5,20.9*,15.2,-2.9,0.0,2.5,-1.7,
CCOC(=S)SCC(=O)Nc1nc(C)c(C)s1,1.1,9.7,19.4*,13.0,-5.8,5.8,-3.0,-7.7,
CCCCCC(=O)NNC(=S)NC(=O)c1ccccc1[N+](=O)[O-],-1.0,1.7,20.5*,1.8,-3.1,6.2,33.5*,-1.6,BODIPY interf DR=>122
COc1ccc(-n2c(COc3ccccc3)n[nH]c2=S)cc1,1.1,0.6,21.4*,-12.3,1.7,11.1,22.8*,2.2,
CCCCC(=O)Nc1c2c(nn1-c1cccc(C)c1C)CS(=O)(=O)C2,0.4,-3.0,20.2*,0.3,-0.8,-7.0,0.7,1.4,
COc1ccccc1/C=C/C=N/NC(=O)c1ccccn1,4.6*,3.4,20.1*,9.5,-6.4,3.5,5.9,-7.7,
Cn1ccc2c(N3CCCCCCC3)cc3c(c21)C1CCC3O1 (stereo not drawn),1.4,5.3,19.5*,-9.1,-1.3,4.1,31.9*,-7.2,BODIPY interf DR=>122
CCOc1cc(/C=C2\C(=O)ON=C2c2ccccc2)cc(Br)c1O,4.3,-6.9,-3.6,6.6,-7.6,-0.6,.,.,
COc1ccc(NC(=O)CSc2nnc(-c3cccs3)o2)cc1Cl,.,0.5,-3.7,.,.,.,.,.,
O=[N+]([O-])c1ccccc1C(=Nc1ccccc1)c1c(O)cc(O)cc1O,3.1,3.9,26.1*,-2.4,-3.5,-11.7,-0.1,3.4,
COCCn1c(SCC(=O)Nc2ccc(F)cc2)nc2c(oc3ccccc32)c1=O,-1.3,1.4,-2.2,4.0,-2.5,-2.0,.,.,
CC1=CC(=C2N=C(c3ccccc3)OC2=O)C=C(C)O1,-0.2,-9.3,0.7,-0.2,2.5,-7.2,.,.,
COc1ccc(S[C@]2(C(=O)NCC(C)C)CC(=O)N[C@@H]2c2ccc(OC)cc2)cc1,.,-11.1,-2.0,.,.,.,.,.,
Cc1ccc(C(=O)N2CCCCC2)cc1S(=O)(=O)N1CCCC1,-0.2,-0.2,0.5,-12.4,-4.6,17.0,.,.,
O=C(CNc1ccc(Cl)cc1)NNC(=S)NCc1ccccc1,-0.5,5.2,25.4*,2.5,-1.3,2.9,37.8*,4.2,BODIPY interf DR=>122
O=C(NNC(=S)NC(=O)c1cccs1)c1ccc(NC(=O)c2ccccc2)cc1,4.5,-1.5,20.5*,7.3,6.1,-8.6,41.2*,-34.1,BODIPY interf DR=>122
Cc1cc(C)c(S(=O)(=O)c2ccccc2Cl)c(Cl)n1,0.0,-8.1,-4.2,-20.9,-4.9,-1.0,.,.,
CCOC(=O)CSC1=NC(=O)/C(=C/c2ccc(Br)cc2)S1,3.3,-1.4,-39.8,3.9,-4.0,-3.9,.,.,
O=C(Nc1ccccc1)c1cccc2c(-c3cccnc3)coc12,0.4,3.1,-6.6,-1.6,-2.9,7.2,.,.,
NCCNc1ccc(C(=O)N2c3ccccc3Sc3ccccc32)cc1[N+](=O)[O-],0.5,0.7,19.8*,7.7,-5.3,-1.1,23.8*,-26.7,
O=C(NCc1cccs1)c1cnn2cccnc12,0.7,-1.6,24.3*,18.6,-2.8,4.9,-4.8,-4.6,
COc1ccc(/C=C/C(=O)NC(=S)Nc2ccc(C(=O)O)cc2)cc1,1.8,-1.2,19.9*,-5.2,-2.6,4.0,2.5,-6.1,
C/C(=N\NC(=O)c1ccccc1F)c1ccc2c(c1)Nc1ccccc1S2,0.2,2.4,20.4*,2.6,-7.0,6.2,44.6*,10.1*,
Cc1cc(C(=O)c2ccc(Cl)cc2)c(NC(=O)CCl)s1,0.1,2.6,19.5*,-6.2,-5.1,-1.1,3.1,-6.9,
O=C(O)C1CSC2c3ccccc3C(=O)N12 (stereo not drawn),0.6,1.5,20.4*,13.8,-1.7,-12.4,2.7,-4.8,
SMILES,MsrA inhibitor,NR1D1 modulator,sPLA2-III inh,ARFGAP1 inhibitor,bovine MsrA act,ASAP1 inh,sPLA2 confirm,BODIPY interf,others
Cc1ccc(-c2cc(-c3nnc(SCC(=O)N4c5ccccc5Sc5ccc(Cl)cc54)n3N)[nH]n2)cc1,.,1.2,0.5,.,.,.,.,.,
CCOC(=O)[C@]12CCCC3=C1N(CCC3)C(=O)[C@@H](CC(=O)NCCC(C)C)C2,.,-4.4,1.6,.,.,.,.,.,
COc1cccc(Nc2nc(C(C)N)cs2)n1 (stereo not drawn),0.1,-5.1,12.6,-2.7,2.9,-8.0,.,.,
Cc1nn(C)cc1-c1n[nH]c(=S)n1-c1ccc(F)cc1,0.6,3.3,29.1*,7.5,0.4,-11.1,3.9,-2.9,
CCCCCC(=O)NC1CCCCN(Cc2cccc(Cl)c2)C1=O (stereo not drawn),.,1.7,0.7,.,.,.,.,.,
O=[N+]([O-])c1cc(-c2n[nH]c(-c3ccccc3)n2)cc([N+](=O)[O-])c1,1.6,-3.0,6.4,6.2,-8.8,8.9,.,.,
CCOc1cc(S(=O)(=O)NCCc2ccccc2C)c(OCC)cc1-n1cnnn1,2.3,-2.1,-30.0,-1.7,4.2,-18.0,.,.,
CCN(Cc1ccccc1)c1ccc(N=Nc2nn(C)c(C)c2[N+](=O)[O-])cc1,0.1,19.8,6.5,2.2,-1.0,-5.3,.,.,
O=C(O)c1cccc(Nc2ccc3nonc3c2[N+](=O)[O-])c1,0.1,-3.1,20.0*,5.3,-1.9,-4.3,1.8,-5.9,
O=C(NNC(=S)Nc1ccc(F)cc1)c1cccc([N+](=O)[O-])c1,1.9,-4.9,24.7*,0.6,-1.3,4.8,30.5*,0.3,
O=C(CN1CCc2onc(-c3ccc(-n4cc(COc5ccc([N+](=O)[O-])cc5)nn4)cc3)c2C1=O)N1CCOCC1,.,-3.8,-2.8,.,.,.,.,.,
O=C(NN=Cc1c(O)ccc2ccccc12)c1ccc2c(c1)OCO2,0.8,-3.6,37.2*,-13.7,-7.9,0.0,8.1,-5.7,

# Bioassay records as filed in PubChem BioAssay.
